MrgX1 agonist: human MrgX1 receptor agonism, primary screen; 310,000 tested, 0.44% active; B-score at 10 µM; MrgX1-HEK293 cells, Fluo-4 calcium fluorescence, agonist mode; hits give high values; Q96LB2;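 active = calcium response B-score plate-corrected fluorescence ratio at least 3 library SD, with starting fluorescence B-score inside 5 SD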
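Material: HEK293 cells stably expressing human MrgX1 receptor | Quantity: 15,000 cells per well | Times: Cells plated overnight, dye loaded 0.5 h 37 °C, 0.5 h room temperature | Measured by: Kinetic Fluo-4 NW fluorescence of intracellular calcium | Control set: Positive and negative controls per plate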
MrgX1 allo act: human MrgX1 positive allosteric modulation, primary screen; Q96LB2; MrgX1-HEK293, Fluo-4 calcium flux, FDSS; hits give high values; B-score at 10 µM; 310,000 tested, 0.63% active; AID 588675;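 active = plate-corrected calcium response at least 3 library SD above typical, normal starting fluorescence, not activating the receptor alone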;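 note: compound read alongside a low EC10 to EC30 dose of BAM8-22 agonist; peak minus trough fluorescence over baseline measured at the second addition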
RGS4 inh: human RGS4 inhibition. HEK293 M3R/RGS4 inducible, Fluo-4 calcium flux; hits give high values; triggered by carbachol at its EC20. P49798. 310,000 tested, 0.45% active. B-score at 10 µM. AID 463165;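 active = B-score, a plate-corrected calcium signal, over three deviations above library mean, with baseline fluorescence within five deviations of library mean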;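 note: RGS4 expression induced by doxycycline in cells with stable M3 receptor; B-score is computed from the integrated fluorescence ratio over baseline after carbachol; higher B-score means a larger calcium signal and so more RGS4 inhibition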
Target sequence (P49798 whole entry, looked up): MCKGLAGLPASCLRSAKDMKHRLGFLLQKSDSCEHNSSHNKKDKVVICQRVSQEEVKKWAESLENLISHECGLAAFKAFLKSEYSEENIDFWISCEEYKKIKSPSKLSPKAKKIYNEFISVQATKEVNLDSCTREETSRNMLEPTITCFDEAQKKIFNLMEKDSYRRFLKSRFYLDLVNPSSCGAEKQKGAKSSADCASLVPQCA
RGS4 pot: RGS4 potentiation or activation. HEK293 M3R/inducible RGS4, carbachol calcium flux Fluo4; hits give low values. B-score at 10 µM. 310,000 tested, 0.92% active. AID 463111;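 active = B-score of the integrated calcium signal more than 4 SD below the library mean, with starting fluorescence not abnormally high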;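 note: negative B-score means reduced calcium response which marks RGS4 activation or potentiation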
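Assay system: HEK293 FlpIn-TREx cells, stable M3R, doxycycline-inducible RGS4 / Probe or stimulus: carbachol, ECmax concentration / Times: overnight RGS4 induction, 30 min dye load 37 °C, 20 min compound RT / Signal: kinetic calcium fluorescence imaging with Fluo4-AM dye, 2 µM / Measure: Agonist-evoked peak-minus-minimum fluorescence over baseline, integrated ratio, B score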
MrgX1 antag: antagonists of human MrgX1 receptor; Q96LB2; MRGX1-HEK293 calcium flux, Fluo-4, BAM8-22 antagonism; hits give low values; B-score at 10 µM; 310,000 tested, 1.3% active; AID 588676;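 active = calcium-response B-score plate-corrected more than 3 library SD below zero, starting fluorescence within 5 deviations, no agonist response on first addition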;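 note: peak minus trough fluorescence over baseline after final BAM8-22 challenge near maximal dose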
Each line names hits and unclear results; the compound was inactive in the other large screens. The list is not random: actives were taken first. Their share in the collection is about 3.5%.

Cc1ccccc1N/N=C/c1c(C)nc2ccccn12	MrgX1 allo act 8.46
Cc1ccc(C)c(NC(=O)c2ccc(S(=O)(=O)N(C)CC3CCCO3)cc2)c1 (stereo not drawn)	none
COc1ccc(C(=O)C2CCCN(Cc3nc4ccccc4nc3C)C2)cc1OC (stereo not drawn)	none
COC(=O)c1ccc2c(c1)C(C)(C)C(/C=C/c1ccccc1O)=[N+]2C	RGS4 pot -7.2
CCCCN1C(=O)C2(NNc3ccccc3O2)c2ccccc21 (stereo not drawn)	MrgX1 antag -6.1
O=C(NNC(=O)c1ccc(S(=O)(=O)N2CCOCC2)cc1)c1ccccc1	none
CCC1=NN2C(=N)/C(=C\c3cccn3-c3ccc(Cl)cc3)C(=O)N=C2S1	MrgX1 allo act 8.1
Cc1ccc(-n2nc3c(=O)n(C(C)C(=O)NCCCc4ccccc4)nc(C)c3c2C)cc1 (stereo not drawn)	MrgX1 antag -4.5
COc1ccc(CNC(=O)CN(Cc2ccc(C)cc2)C(=O)c2csnn2)cc1	none
CCCCCOc1ccc(C(=O)CCN2CCOCC2)cc1	none
Cc1cc(C(=O)O)ccc1-n1c(C)cc(C=C2C(=O)c3ccccc3C2=O)c1C	MrgX1 agonist 29
O=C1c2ccccc2C(=O)C2OC12 (stereo not drawn)	MrgX1 agonist 43, RGS4 inh 22
COc1ccc(Br)cc1C(=O)Nc1ccc(Cc2ccncc2)cc1	none
CCc1cccc(NC(=O)C2CCCN(S(=O)(=O)c3cccs3)C2)c1 (stereo not drawn)	none
O=C1/C(=C/c2cccc(F)c2)SC(=S)N1NS(=O)(=O)c1ccccc1	none
O=C(c1ccco1)N1CCN(Cc2cc(=O)c(OCc3ccccc3)co2)CC1	MrgX1 antag -5.26
O=C(NCC1CCCO1)C1CC(=O)N(c2ccccc2)C1 (stereo not drawn)	none
CC[C@@H](C)[C@H](NC(=O)OC(C)(C)C)c1nnc(S(=O)(=O)Cc2cc(C)ccc2C)o1	MrgX1 allo act 7.1
O=c1[nH]c(C2CCN(S(=O)(=O)c3cccc([N+](=O)[O-])c3)CC2)nc2c1nnn2Cc1ccccc1	none
CC1CCCC(NCC(=O)Nc2ccc(C(N)=O)cc2)C1C (stereo not drawn)	none
CCN(Cc1ccccc1)S(=O)(=O)c1ccc(C(=O)N(CCCN(C)C)c2nc3cc4c(cc3s2)OCO4)cc1	RGS4 pot -7.47
CC1=CC2=NC(=O)CC(C)(C(=O)N(CC(=O)NC3CCCC3)Cc3ccccc3)N2C=C1 (stereo not drawn)	none
CCC1=NN2C(=N)/C(=C/c3ccc(OS(=O)(=O)c4ccccc4)cc3)C(=O)N=C2S1	MrgX1 agonist 39
Nc1[nH]c(=O)ncc1F	none
C[C@]12CCC(=O)CC1=CCC1C3CC=C(C#N)[C@@]3(C)CC[C@@]12O (stereo partly drawn)	none
CCOC(=O)c1[nH]c2ccc(Br)cc2c1NC(=O)CCN1CCCC(C)C1 (stereo not drawn)	RGS4 pot -8.6
Cc1ccc([C@@H]2[C@@H]3C(=O)N(C)C(=O)[C@@H]3[C@@H]3C(=O)Nc4ccccc4C(=O)N23)cc1	none
COCCCNC(=S)N1CCN(S(C)(=O)=O)CC1	none
CCOC(=O)c1cnc2c(Cl)cccc2c1NCCN(C)C	none
O=C(CCCCCN1C(=O)[C@@H]2Cc3ccccc3CN2C1=O)NCCc1ccccc1	none
COC(C/C=C\[C@H](O)[C@H](C)OCc1ccccc1)OC	MrgX1 antag -5.4
CS(=O)(=O)N1CCN(C(=O)C2c3ccccc3Oc3ccccc32)CC1	RGS4 pot -7.5
CC(C)C(=O)Nc1ccc2c(c1)nc(CCN1CCN(c3ccccn3)CC1)n2C	none
COc1cc(/C=C2/SC(=S)N(CC3CCCO3)C2=O)ccc1O (stereo not drawn)	MrgX1 antag -8.6
O=C(C1CCN(Cc2ccc(Cl)cc2)CC1)N1CCN(C(c2ccccc2)c2ccccc2)CC1	RGS4 pot -8
CCOc1ccc(-c2nn(-c3ccccc3)cc2/C=C2\SC(=S)N(C3CCS(=O)(=O)C3)C2=O)cc1 (stereo not drawn)	RGS4 pot -8.3
Cc1cc(C)c2nc(C)cc(N/N=C/c3ccc(O)cc3)c2c1	RGS4 pot -7.4
Cc1nc2scc(C)n2c(=O)c1S(=O)(=O)Nc1ccc(N2CCN(S(C)(=O)=O)CC2)cc1	none
O=C(/C=C/c1ccccc1)NC(=S)Nc1ccc2c3c(cccc13)CC2	MrgX1 antag -14
CCC1=NN2C(=N)/C(=C\c3ccc(OCCOc4ccc(NC(C)=O)cc4)c(OC)c3)C(=O)N=C2S1	none
N#CC1=C(N)SC(N)=C(C#N)C1c1cccc(O)c1	MrgX1 agonist 39
Fc1ccc([C@@H]2CCNC[C@H]2COc2ccc3c(c2)OCO3)cc1	RGS4 pot -7.1
O=C(/C=C/c1ccc([N+](=O)[O-])cc1)OCC(=O)N1c2ccccc2Sc2ccccc21	RGS4 pot -8.2

Bioassay records as filed in PubChem.
